Experimental data from different studies.
Compare with care: the assays were run in different laboratories.
HIPK4: Homeodomain-interacting protein kinase 4 (HIPK4, Homo sapiens, UniProt Q8NE63)
MAOA: Amine oxidase [flavin-containing] A (MAOA, Homo sapiens, UniProt P21397)

`CCCOc1ccc(OC)c(F)c1C(=O)c1ccc(C(=O)N[C@@H]2CNC[C@H]2NC(=O)c2ccc3[nH]ncc3c2)cc1` has a remaining activity of 106% (Ribosomal protein S6 kinase alpha-1 (Rps6ka1, Rattus norvegicus, UniProt Q63531); enzyme activity, inhibitor; 50 nM).
`CC[C@H](C)[C@H](NC(=O)[C@H](CCC(N)=O)NC(=O)[C@H](CC(C)C)NC(=O)[C@H](CCSC)NC(=O)[C@H](CCCCN)NC(=O)[C@H](CO)NC(=O)[C@H](CO)NC(=O)[C@H](CCSC)NC(=O)[C@H](CC(C)C)NC(=O)[C@H](CC(N)=O)NC(=O)[C@@H](NC(=O)[C@@H](NC(=O)[C@H](CO)NC(=O)[C@H](CC(C)C)NC(=O)[C@H](CS)NC(=O)[C@H](CCCNC(=N)N)NC(=O)[C@H](CC(=O)O)NC(=O)[C@H](Cc1c[nH]c2ccccc12)NC(=O)[C@H](Cc1ccccc1)NC(=O)[C@H](C)NC(=O)[C@H](CCC(=O)O)NC(=O)[C@@H](N)CCCCN)C(C)C)[C@@H](C)CC)C(=O)N[C@@H](CC(N)=O)C(=O)N[C@@H](C)C(=O)O` has an inhibition of 41% (Cyclin-dependent kinase 5, with p25 (CDK5, Homo sapiens, UniProt Q00535); enzyme activity, inhibitor, radiometric; 100 µM).
For `O=C(O)c1ccc2c(c1)nc(NCCc1cccc(Cl)c1)c1ncncc12`, the remaining activity was 53% (HIPK4; enzyme activity, inhibitor, radiometric; 1 µM).
`O=C(Nc1ccccc1)c1ccc(Cl)cc1` has an inhibition of 18% (MAOA; enzyme activity, inhibitor; 1 µM, 20 min).
With `O=C(O)c1ccc2c(c1)nc(Nc1ccc(Cl)cc1)c1ccncc12` the remaining activity was 116% (HIPK4; enzyme activity, inhibitor, radiometric; 1 µM).
The remaining signal of `Nc1ncnc2occ(-c3ccc(NC(=O)Nc4cc(C(F)(F)F)ccc4F)cc3)c12` is reported as 0.6% (Cyclin-dependent kinase-like 2 (CDKL2, Homo sapiens, UniProt Q92772); cell-free assay; 20 µM).
`Cc1nc2ccc(NC(=O)CCNC(=O)CCCc3ccc(CC(C(=O)O)C(=O)O)cc3)cc2s1` has a residence time of 0.94 s (L-lactate dehydrogenase A chain (LDHA, Homo sapiens, UniProt P00338); binding, SPR).
For `CC[C@H](C)[C@H](NC(=O)[C@H](CC(=O)O)NC(=O)[C@@H](NC(=O)[C@H](Cc1ccccc1)NC(=O)[C@H](C)NC(=O)[C@H](Cc1ccccc1)NC(=O)[C@@H]1CCCN1C(=O)[C@H](C)NC(=O)[C@@H](NC(=O)[C@H](CO)NC(=O)[C@H](Cc1ccccc1)NC(=O)[C@H](CCCNC(=N)N)NC(=O)[C@H](CCCNC(=N)N)NC(=O)[C@@H](N)CC(C)C)[C@@H](C)O)[C@@H](C)CC)C(=O)N[C@@H](CC(N)=O)C(=O)N[C@@H](CC(=O)O)C(=O)N[C@H](C(=O)N[C@H](C(=O)N[C@@H](CC(N)=O)C(=O)N[C@@H](Cc1ccccc1)C(=O)O)[C@@H](C)CC)C(C)C`, the kon was 1e+06 M⁻¹ s⁻¹ (Integrin alpha-V/beta-3 (Homo sapiens, UniProt P05106+P06756); binding, BLI).
For `COc1cc(NC(C)=O)c(Cl)cc1C(=O)Nc1nccs1`, the inhibition was 42.5% (Kappa-type opioid receptor (Oprk1, Rattus norvegicus, UniProt P34975); ligand displacement, radioligand; 10 µM).
For `CCOc1ccc(C(=O)Nc2ccc(OC(F)(F)F)cc2)cc1OCC`, the inhibition was 5% (MAOA; enzyme activity, inhibitor; 1 µM, 20 min).
The inhibition of `Oc1cccc(Nc2nc(-c3ccc(F)cc3F)cs2)c1` is reported as 35.2% (Alpha-1A adrenergic receptor (ADRA1A, Homo sapiens, UniProt P35348); cell-free assay; 10 µM).
For `O=C(Nc1ccc([N+](=O)[O-])cc1C(F)(F)F)c1cc(Cl)ccc1O`, the inhibition was 13% (MAOA; enzyme activity, inhibitor; 1 µM, 20 min).
`Oc1c(Br)cc(Oc2ccc(Br)cc2Br)cc1Br` gave a Km of 44 µM (Sulfotransferase 1B1 (SULT1B1, Homo sapiens, UniProt O43704); enzyme activity, substrate).
`Cc1cc([N+](=O)[O-])ccc1NC(=O)c1ccc(Cl)cc1` gave an inhibition of 13% (MAOA; enzyme activity, inhibitor; 1 µM, 20 min).
For `Cc1ccc(C(=O)Nc2ccc(CN3CCN(C)CC3)c(C(F)(F)F)c2)cc1C#Cc1cnc2cccnn12`, the remaining activity was 89% (Uncharacterized serine/threonine-protein kinase SBK3 (SBK3, Homo sapiens, UniProt P0C264); enzyme activity, inhibitor; 23.5 nM).
For `O=C(Nc1ccc([N+](=O)[O-])cc1Cl)c1cc2ccccc2s1`, the inhibition was 11% (MAOA; enzyme activity, inhibitor; 1 µM, 20 min).
With `N#Cc1cccc(Nc2nc3cc(C(=O)O)ccc3c3cncnc23)c1` the remaining activity was 35% (HIPK4; enzyme activity, inhibitor, radiometric; 1 µM).
